# DNMT1 inh: DNMT1 (human) enzyme inhibition; AID 588458; DNMT1 molecular beacon, Hinp1I cleavage, fluorescence; P26358; inhibition (reported as % activation of signal), % at 10 µM; hit rate 0.83% among 360,000; in the data active means inhibition above about 50%
# Target sequence (P26358 504-1616 limits assumed): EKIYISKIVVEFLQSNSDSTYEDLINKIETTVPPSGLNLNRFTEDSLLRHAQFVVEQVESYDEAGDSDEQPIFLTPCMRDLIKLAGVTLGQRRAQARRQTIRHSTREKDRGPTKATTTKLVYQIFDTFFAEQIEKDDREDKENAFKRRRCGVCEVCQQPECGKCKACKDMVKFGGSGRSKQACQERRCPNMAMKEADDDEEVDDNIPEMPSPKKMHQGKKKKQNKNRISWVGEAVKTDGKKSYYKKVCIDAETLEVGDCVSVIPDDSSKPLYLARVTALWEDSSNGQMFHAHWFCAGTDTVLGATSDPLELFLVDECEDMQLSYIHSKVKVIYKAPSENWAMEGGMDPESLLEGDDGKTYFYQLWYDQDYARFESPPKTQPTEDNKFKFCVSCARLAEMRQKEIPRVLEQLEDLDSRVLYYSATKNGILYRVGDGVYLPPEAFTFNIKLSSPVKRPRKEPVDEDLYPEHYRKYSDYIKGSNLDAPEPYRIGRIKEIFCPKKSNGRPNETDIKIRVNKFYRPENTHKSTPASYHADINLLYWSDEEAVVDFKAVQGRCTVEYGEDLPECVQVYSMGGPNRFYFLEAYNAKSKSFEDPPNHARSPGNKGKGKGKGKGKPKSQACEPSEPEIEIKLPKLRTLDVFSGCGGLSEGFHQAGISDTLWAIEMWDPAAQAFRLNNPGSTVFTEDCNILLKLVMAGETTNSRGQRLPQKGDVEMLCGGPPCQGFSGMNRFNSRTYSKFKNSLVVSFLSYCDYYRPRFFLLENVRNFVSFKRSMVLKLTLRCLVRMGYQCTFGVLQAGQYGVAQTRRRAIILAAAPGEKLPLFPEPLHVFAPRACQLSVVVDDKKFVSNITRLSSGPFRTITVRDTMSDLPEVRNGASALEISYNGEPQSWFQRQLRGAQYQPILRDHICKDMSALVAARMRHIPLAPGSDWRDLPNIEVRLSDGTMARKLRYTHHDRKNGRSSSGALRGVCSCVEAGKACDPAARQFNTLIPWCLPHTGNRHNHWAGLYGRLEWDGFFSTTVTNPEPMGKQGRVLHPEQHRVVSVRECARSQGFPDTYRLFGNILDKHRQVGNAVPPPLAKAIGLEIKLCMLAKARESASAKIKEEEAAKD
# CASP6 VEID inh: caspase-6 (human) enzyme inhibition; P55212; hit rate 0.53% among 350,000; inhibition, % at 12.5 µM; purified caspase-6, Z-VEID-R110 cleavage fluorescence;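 active means mean inhibition across replicates at least about 35%, with every replicate also reaching that limit, limit read from the data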;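 further: 0% = median of neutral control wells and 100% = no fluorescence left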
# LMPTP block: LMPTP (human) inhibition; P24666; recombinant LMPTP-A, OMFP fluorogenic substrate, fluorescence intensity; inhibition, % at 20 µM; hit rate 0.22% among 360,000; AID 651560;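 active means compounds that cut the enzyme signal by at least half of the control window in the single-dose screen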;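 further: plate controls were DMSO wells with enzyme plus substrate for no effect and substrate without enzyme for full effect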
#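 Test system – LMPTP-A enzyme · Amount – LMPTP-A at 0.625 nM final in the reaction · Buffer or medium – Bis-Tris pH 6.0, DTT, detergent · Reagent – OMFP 400 µM · Doses – single 20 µM dose · Schedule – reaction 50 min, room temperature, dark · Detection – fluorescence intensity of OMFP turnover product · Evaluation – percent inhibition versus substrate-only and uninhibited controls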
# STEP block: STEP (human) phosphatase inhibition | P54829 | recombinant STEP, OMFP fluorogenic substrate, fluorescence | inhibition, % at 20 µM | hit rate 0.25% among 360,000 | AID 588621;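 active means inhibition at 20 µM, scaled per plate between control wells, above about 37%, limit read from the data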;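 further: 0% = DMSO with enzyme and substrate and 100% = substrate only without enzyme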
#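 Measure: Control-normalized % inhibition with plate pattern correction | Test system: STEP phosphatase, cell-free reaction | Medium: pH 6.0 Bis-Tris with DTT and Tween 20 | Technique: Fluorescence, 480/540 nm | Times: Reaction 20 min, ambient temperature | Doses: Single compound dose of 20 µM, 1% DMSO final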
# Scp-1 inhibitor: Scp-1 (human) phosphatase inhibition; Q9GZU7; Recombinant Scp1, phosphopeptide, malachite green phosphate absorbance; inhibition, % at 20 µM; hit rate 0.88% among 340,000; AID 493091;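 active means inhibition above about 50% at 20 µM, limit read from the data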;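 further: plate controls were DMSO wells with enzyme for no effect and wells lacking enzyme for full effect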
#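 assay system = SCP-1 phosphatase catalytic domain, residues 76-261 | buffer or medium = 50 mM Tris acetate pH 5.5, 0.005% Tween-20, 10 mM MgCl2 | incubation = enzyme reaction 45 min at room temperature, colour 5 min, stabilisation 30 min | signal = Phosphate-binding colour reagent, absorbance read at 630 nm | measure = % inhibition at 20 µM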
# SUMO1-SIM PPI: SUMO1-SIM interaction modulation | P63165 | SUMO1 binding to a labelled peptide, TR-FRET, 1 h | inhibition, % at 20 µM | hit rate 0.33% among 360,000; in the data active means inhibition above about 37%
# Beacon interf DR: counter-screen for DNMT1 inhibitors: spectral interference, dose response; shares compounds with DNMT1 inh; molecular beacon fluorescence; IC50, µM; 200 tested, under 10 active; AID 602382; call rule not given here
# DNMT1 confirm: DNMT1 inhibition confirmation, single concentration; shares compounds with DNMT1 inh; DNMT1 molecular beacon HinP1I cleavage, fluorescence; inhibition, % at 10 µM; hit rate 8% among 2,300; AID 602385;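 active means average inhibition of at least 30% in the single-concentration confirmation test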
# DNMT1 interf: beacon fluorescence artifact counter-screen; shares compounds with DNMT1 inh; DNMT1 molecular beacon spectral interference counterscreen, fluorescence 485/520; activation (fluorescence interference), % at 10 µM; hit rate 1% among 2,300; AID 602387;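 active means activation of at least 30% at 10 µM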;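 further: DNMT1 catalytic domain with a HinP1I cleavage step and a FAM/dabcyl DNA beacon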
# * hit, by the source's call; / = no result given. Rows were chosen to be rich in hits. Some 1.7% of all compounds tested hit in one or more screens of this group.
SMILES,DNMT1 inh,CASP6 VEID inh,LMPTP block,STEP block,Scp-1 inhibitor,SUMO1-SIM PPI,DNMT1 confirm,DNMT1 interf,others
Cc1cc[n+](CC(=O)c2ccc(NC(=O)c3ccccc3)cc2)c2ccccc12,53*,-2,8,-1,2,-23,2,1,
Cc1c(C2(O)CCCCC2)[nH]c2ccccc12,/,-6,/,/,/,/,/,/,
COc1ccc(/C=C2\C(=O)NC(=O)c3ccccc32)cc1OC,74*,93*,10,7,0,8,-2,1,
C=CC[C@@H](CC(=O)N[C@H](CO)Cc1ccccc1)C(=O)NC[C@@H](OC(=O)[C@@H](CC=C)Cc1ccc(F)cc1)c1ccccc1,77*,-3,0,-1,0,3,0,5,
COc1ccc(NC(=S)NCc2cccnc2)cc1,89*,-1,-1,0,3,3,3,3,
C/C(=N\NC(=O)c1ccc(NS(=O)(=O)c2cccs2)cc1)c1ccc(C(C)(C)C)cc1,4,5,0,-2,-1,5,/,/,
O=C1C2C3C=CC(CC3)C2C(=O)N1c1nccs1 (stereo not given),61*,67*,0,4,7,2,-2,1,
Cc1cc(C)n2nc(SCC(=O)N(C(C)C)C(C)C)nc2n1,6,/,-1,-2,-13,-4,/,/,
Cc1ccccc1NC(=O)c1cc(-c2ccco2)nc2ccccc12,46,9,12,14,84*,1,1,3,
COc1cc2c(cc1NC(=O)c1ccc(C)c([N+](=O)[O-])c1)oc1ccccc12,14,/,0,0,-3,-2,/,/,
Cc1cc(C(=O)NNC(=O)/C=C/c2ccco2)c(C)o1,88*,52*,0,0,66*,14,26,5,
Cc1cccc(NC(=O)[C@@H](CC(C)C)NC(=O)[C@@H]2Cc3ccccc3CN2)c1,0,1,-3,-2,-3,-5,/,/,
Cc1cccc(NC(=S)N(CCCN2CCOCC2)C(C)c2cc3ccccc3o2)c1C (stereo not given),54*,4,-2,3,-6,2,1,-1,
CN(c1ccccc1)c1ccc(/C=C(/CCC(=O)O)c2nc3ccccc3s2)cc1[N+](=O)[O-],85*,25,1,4,-12,39*,27,-3,Beacon interf DR=>99
CC(=O)c1cccc(OCC(=O)N(C)CC(=O)NCc2ccco2)c1,96*,49*,0,9,81*,17,52*,1,Beacon interf DR=>99
Fc1ccccc1CN1CCC(Cc2ccccc2)CC1,70*,-2,-2,0,6,0,5,5,
CCc1ccccc1NC(=O)CSc1ccsc1[N+](=O)[O-],53*,/,7,3,48,-15,5,2,
O=C(NN=Cc1ccc(O)cc1)C(=O)NN=Cc1ccc(O)cc1,0,0,-2,-3,-8,0,/,/,
S=c1[nH]nc(-c2cc(-c3ccccc3)n[nH]2)n1/N=C/c1ccc(Cl)c(Cl)c1,83*,-4,21,-1,4,98*,9,0,
Cc1cc(C)c2ccc3c(C)c(C)n(C)c3c2n1,3,4,0,-4,-12,10,/,/,
O=C(NCc1ccco1)c1cc2cc3ccc(Cl)cc3nc2o1,18,/,-1,0,0,-14,/,/,
COc1ccc(NS(=O)(=O)c2cccc(C(=O)NN=Cc3cc(Br)c(O)c(Br)c3)c2)cc1,-3,1,7,3,-15,-2,/,/,
COc1ccccc1NS(=O)(=O)c1ccc(OC)c([N+](=O)[O-])c1,2,2,-1,0,-6,-10,/,/,
CCOC(=O)c1cc(CC)sc1NC(=O)COC(=O)c1cnccn1,0,-1,0,0,-4,0,/,/,
CC(C)COc1ccc(-c2nn(-c3ccccc3)cc2/C=C2/SC(=S)N(CC(=O)O)C2=O)cc1,65*,21,38,9,11,21,67*,-9,Beacon interf DR=>99
